ChEMBL document CHEMBL4038340, “Development of Novel Peptide-Based Michael Acceptors Targeting Rhodesain and Falcipain-2 for the Treatment of Neglected Tropical Diseases (NTDs)” (J Med Chem, 2017)
The source made the active and inactive calls. The rule behind the calls is not given here.

Columns and labels:
[1] = system: Trypanosoma brucei brucei; experiment: Antiparasitic activity against bloodstream form of Trypanosoma brucei brucei 449 after 24 hrs by ATPlite assay; assay type: functional; details: Trypanosoma brucei, 449, 24 h
[2] = system: Trypanosoma brucei brucei; experiment: Inhibition of trypanothione synthetase in blood stream of Trypanosoma brucei brucei assessed as cellular content of free trypanothione after 24 hrs by HPLC analysis
Summary of the method: (§1)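 Bloodstream-form T. brucei were seeded at 1 x10^5 cells/ml and treated for 24 h, with untreated cells as control. Free thiols (GSH, T(SH)2), and free thiols plus disulfides (GSSG, TS2), were labelled with monobromobimane and quantified by HPLC. Values are mean ± SD of three independent experiments.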

Rhodesain = Rhodesain (Trypanosoma brucei rhodesiense, UniProt Q95PM0); experiment: Inhibition of recombinant Trypanosoma brucei rhodesiense rhodesain expressed in Pichia pastoris using Cbz-Phe-Arg-AMC as substrate after 30 min by fluorescence assay
Summary of the method: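 Recombinant rhodesain with fluorogenic Cbz-Phe-Arg-AMC substrate. Compounds were first screened at a fixed 50 µM, with DMSO as negative control and an irreversible clan CA cysteine-protease inhibitor as positive control. Continuous assays at seven inhibitor concentrations, from minimally to fully inhibitory, gave kinac (min-1) and Ki, with k2nd = kinac/Ki (M-1 min-1).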

[3] = target: Rhodesain (Trypanosoma brucei rhodesiense) (UniProt Q95PM0); experiment: Inhibition of recombinant Trypanosoma brucei rhodesiense rhodesain expressed in Pichia pastoris assessed as second order rate constant using Cbz-Phe-Arg-AMC as substrate after 30 mins by fluorescence assay
Summary of the method: (§2)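 Recombinant rhodesain with fluorogenic substrate Cbz-Phe-Arg-AMC. Preliminary screen at a fixed inhibitor concentration of 50 µM. Equal volume of DMSO served as negative control and E-64 as irreversible positive control. Active compounds went on to continuous assays at seven concentrations, from minimally to fully inhibitory, giving kinac (min-1), Ki (nM) and k2nd = kinac/Ki (M-1 min-1).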

Procathepsin L [4] = target: T1, Procathepsin L (Homo sapiens, UniProt P07711); experiment: Inhibition of human cathepsin L assessed as second order rate constant using Cbz-Phe-Arg-AMC as substrate after 10 mins by fluorescence assay
Target sequence in this assay (P07711 114-333 limits assumed): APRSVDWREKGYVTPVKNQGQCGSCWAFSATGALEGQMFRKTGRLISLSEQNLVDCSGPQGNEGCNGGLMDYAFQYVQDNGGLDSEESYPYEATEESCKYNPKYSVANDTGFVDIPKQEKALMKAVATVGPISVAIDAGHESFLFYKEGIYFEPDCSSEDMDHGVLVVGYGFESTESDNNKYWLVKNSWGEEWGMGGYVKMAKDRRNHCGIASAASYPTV

[5] = system: Trypanosoma brucei brucei; experiment: Antiparasitic activity against bloodstream form of Trypanosoma brucei brucei 449 after 48 hrs by ATPlite assay; assay type: functional; details: Trypanosoma brucei, 449, 48 h
Falcipain 2 = target: T2, Falcipain 2 (Plasmodium falciparum, UniProt Q9N6S8); experiment: Inhibition of recombinant Plasmodium falciparum falcipain-2 expressed in Escherichia coli M15(pREP4) using Cbz-Phe-Arg-AMC as substrate by fluorescence assay
T2 sequence (Q9N6S8 whole entry): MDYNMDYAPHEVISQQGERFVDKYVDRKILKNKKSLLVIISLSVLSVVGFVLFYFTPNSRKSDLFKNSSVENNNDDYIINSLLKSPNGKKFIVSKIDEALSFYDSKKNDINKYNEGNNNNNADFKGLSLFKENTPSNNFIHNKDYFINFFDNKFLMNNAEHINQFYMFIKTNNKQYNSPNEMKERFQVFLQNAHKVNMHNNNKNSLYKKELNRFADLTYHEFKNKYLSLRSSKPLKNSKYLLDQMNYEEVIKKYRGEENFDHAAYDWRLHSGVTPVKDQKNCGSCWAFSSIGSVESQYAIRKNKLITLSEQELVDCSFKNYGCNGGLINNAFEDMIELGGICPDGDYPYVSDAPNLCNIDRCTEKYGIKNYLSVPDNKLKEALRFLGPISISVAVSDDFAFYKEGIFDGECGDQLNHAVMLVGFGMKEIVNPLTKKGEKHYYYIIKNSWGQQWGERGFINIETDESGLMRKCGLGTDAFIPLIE

Procathepsin L [6] = target: T1, Procathepsin L; experiment: Inhibition of human cathepsin L assessed as first order rate constant using Cbz-Phe-Arg-AMC as substrate after 10 mins by fluorescence assay
Target sequence in this assay (P07711 114-333 limits assumed): as the sequence (P07711 114-333 limits assumed) above

Plasmodium falciparum = experiment: Antiparasitic activity against Plasmodium falciparum W2 after 48 hrs by YOYO-1 probe-based flow cytometry; assay type: functional; details: W2, 48 h
[7] = system: Trypanosoma brucei brucei; experiment: Effect on protein bound glutathione level in blood stream of Trypanosoma brucei brucei; assay type: functional
[8] = target: Rhodesain (Trypanosoma brucei rhodesiense) (UniProt Q95PM0); experiment: Inhibition of recombinant Trypanosoma brucei rhodesiense rhodesain expressed in Pichia pastoris assessed as first order rate constant using Cbz-Phe-Arg-AMC as substrate after 30 mins by fluorescence assay; summary of the method: as §2
[9] = system: Trypanosoma brucei brucei; experiment: Effect on glutathione level in blood stream of Trypanosoma brucei brucei at 3 uM after 24 hrs by HPLC analysis; assay type: functional; summary of the method: as §1
Procathepsin L [10] = target: T1, Procathepsin L; experiment: Inhibition of human cathepsin L using Cbz-Phe-Arg-AMC as substrate after 10 mins by fluorescence assay
Target sequence in this assay (P07711 whole entry): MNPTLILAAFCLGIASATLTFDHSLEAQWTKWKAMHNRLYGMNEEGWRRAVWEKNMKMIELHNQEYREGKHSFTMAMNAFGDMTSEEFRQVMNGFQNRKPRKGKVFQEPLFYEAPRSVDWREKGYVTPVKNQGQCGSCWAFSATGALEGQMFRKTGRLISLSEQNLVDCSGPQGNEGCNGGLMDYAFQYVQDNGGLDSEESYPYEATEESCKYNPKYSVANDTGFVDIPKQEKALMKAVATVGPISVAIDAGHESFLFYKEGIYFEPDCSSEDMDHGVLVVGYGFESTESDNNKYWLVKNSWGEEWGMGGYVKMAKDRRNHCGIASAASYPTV

[11] = Cytotoxicity against human HeLa cells assessed as decrease in cell viability after 48 hrs by MTT assay; assay type: cell-based
[12] = Selectivity index, ratio of CC50 for human HeLa cells to EC50 for Trypanosoma brucei brucei 449 for 48 hrs; assay type: toxicity, cell-based; details: read-out: Ratio CC50/EC50
[13] = system: Trypanosoma brucei brucei; experiment: Inhibition of trypanothione synthetase in blood stream of Trypanosoma brucei brucei assessed as cellular content of free trypanothione at 3 uM after 24 hrs by HPLC analysis (reference value: 340 uM); summary of the method: as §1
[14] = target: Rhodesain (Trypanosoma brucei rhodesiense) (UniProt Q95PM0); experiment: Inhibition of recombinant Trypanosoma brucei rhodesiense rhodesain expressed in Pichia pastoris using Cbz-Phe-Arg-AMC as substrate at 50 uM after 30 mins by fluorescence assay; summary of the method: as §2

Sequence of Rhodesain (Q95PM0 whole entry): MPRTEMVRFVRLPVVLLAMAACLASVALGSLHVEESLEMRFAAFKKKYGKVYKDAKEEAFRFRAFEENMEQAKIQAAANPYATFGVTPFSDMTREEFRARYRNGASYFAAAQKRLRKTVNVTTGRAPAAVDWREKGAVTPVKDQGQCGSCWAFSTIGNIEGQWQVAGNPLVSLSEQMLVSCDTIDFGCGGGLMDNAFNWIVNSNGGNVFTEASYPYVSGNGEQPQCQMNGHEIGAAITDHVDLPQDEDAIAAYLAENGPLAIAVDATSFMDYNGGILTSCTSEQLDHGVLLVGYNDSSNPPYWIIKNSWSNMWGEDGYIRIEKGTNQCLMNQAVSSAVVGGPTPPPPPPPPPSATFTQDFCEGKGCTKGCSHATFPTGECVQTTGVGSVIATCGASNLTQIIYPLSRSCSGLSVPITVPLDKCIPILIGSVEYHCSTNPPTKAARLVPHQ
Sequence of Rhodesain (Trypanosoma brucei rhodesiense) (Q95PM0 1-450): as the sequence (Q95PM0 whole entry) above

Structure (SMILES) | EC50 [1] [nM] | inhibition [2] | Ki (Rhodesain) [nM] | K [3] [×10³ /M/min] | K (Procathepsin L [4]) [×10³ /M/min] | EC50 [5] [nM] | IC50 (Falcipain 2) [nM] | Kinact (Procathepsin L [6]) [min⁻¹] | EC50 (Plasmodium falciparum) [nM] | Activity [7] | Kinact [8] [min⁻¹] | Activity [9] | Ki (Procathepsin L [10]) [nM] | CC50 at 48 h [11] [nM] | selectivity ratio at 48 h [12] | Activity [13] [µM] | inhibition [14]
CC(=O)/C=C/[C@H](CCc1ccccc1)NC(=O)[C@H](Cc1ccccc1)NC(=O)OCc1ccccc1 | 3180 | Dose-dependent effect | 0.038 | 67000 | 5750 | 2970 | 3010 | 0.002 | 7030 | inactive | 0.00255 | Dose-dependent effect | 0.4 | 7900 | 2.6 | 160 | –
COC(=O)/C=C/[C@H](CCc1ccccc1)NC(=O)[C@H](CC(C)C)NC(=O)OCc1ccccc1 | 6080 | – | 7.5 | 509 | 81 | 5020 | 9530 | 0.0032 | 4400 | – | 0.0038 | – | 40 | – | – | – | –
CC(C)C[C@H](NC(=O)OCc1ccccc1)C(=O)N[C@H](/C=C/S(=O)(=O)c1ccccc1)CCc1ccccc1 | 2500 | – | 9.1 | 342 | 1570 | 2620 | 780 | 0.0009 | 1530 | – | 0.0028 | – | 0.61 | 12200 | 4.6 | – | –
CC(C)C[C@H](NC(=O)OCc1ccccc1)C(=O)N[C@H](/C=C/C#N)CCc1ccccc1 | – | – | 53 | 19 | 3.8 | – | > 50000 | 0.0012 | > 10000 | – | 0.001 | – | 330 | – | – | – | –
O=C(N[C@@H](Cc1ccccc1)C(=O)N[C@H](/C=C/S(=O)(=O)c1ccccc1)CCc1ccccc1)OCc1ccccc1 | 23700 | – | 5 | 663 | 4.4 | 18500 | 7330 | 0.0014 | > 10000 | – | 0.0033 | – | 290 | – | – | – | –
CC(C)C[C@H](NC(=O)[C@H]1O[C@@H]1C(=O)O)C(=O)NCCCCN=C(N)N [E-64] | – | – | 35 | 261 | 110 | – | 250 | 0.0032 | – | – | 0.009 | – | 30 | – | – | – | –
O=C(N[C@@H](Cc1ccccc1)C(=O)N[C@H](/C=C/S(=O)(=O)c1ccccc1)CCc1ccccc1)OCc1ccc([N+](=O)[O-])cc1 | 5480 | – | 7.2 | 334 | 65 | 4070 | > 50000 | 0.003 | > 10000 | – | 0.0024 | – | 45 | – | – | – | –
N#C/C=C/[C@H](CCc1ccccc1)NC(=O)[C@H](Cc1ccccc1)NC(=O)OCc1ccc([N+](=O)[O-])cc1 | – | – | 1740 | 0.26 | – | – | > 50000 | – | > 10000 | – | 0.0004 | – | – | – | – | – | –
CCN(CC)CCCC(C)Nc1ccnc2cc(Cl)ccc12 (stereo unspecified) [CHLOROQUINE] | – | – | – | – | – | – | – | – | 57 | – | – | – | – | – | – | – | –
N#C/C=C/[C@H](CCc1ccccc1)NC(=O)[C@H](Cc1ccccc1)NC(=O)OCc1ccccc1 | – | – | 46 | 12 | 9.3 | – | > 50000 | 0.0022 | > 10000 | – | 0.0005 | – | 240 | – | – | – | –
COC(=O)/C=C/[C@H](CCc1ccccc1)NC(=O)[C@H](Cc1ccccc1)NC(=O)OCc1ccccc1 | 12900 | – | 2 | 919 | 153 | 8280 | > 50000 | 0.004 | > 10000 | – | 0.0018 | – | 27 | – | – | – | –
CC(=O)/C=C/[C@H](CCc1ccccc1)NC(=O)[C@H](CC(C)C)NC(=O)OCc1ccccc1 | 3850 | – | 0.5 | 3800 | 13 | 3200 | 250 | 0.0013 | 3160 | – | 0.0016 | – | 110 | 9580 | 3 | – | –
CC(=O)/C=C/[C@H](CCc1ccccc1)NC(=O)[C@H](CC(C)C)NC(=O)OCc1ccc([N+](=O)[O-])cc1 | 3230 | – | 0.9 | 2970 | 739 | 2480 | 110 | 0.0026 | 2740 | – | 0.0027 | – | 3.5 | 8200 | 3.3 | – | –
N=C(NCCCCCCNC(=N)NC(=N)Nc1ccc(Cl)cc1)NC(=N)Nc1ccc(Cl)cc1 [CHLORHEXIDINE] | 670 | – | – | – | – | 530 | – | – | – | – | – | – | – | – | – | – | –
COC(=O)/C=C/[C@H](CCc1ccccc1)NC(=O)[C@H](Cc1ccccc1)NC(=O)OCc1ccc([N+](=O)[O-])cc1 | 97200 | – | 3.6 | 347 | 64 | – | > 50000 | 0.0016 | > 10000 | – | 0.0012 | – | 25 | – | – | – | –
CC(C)C[C@H](NC(=O)OCc1ccc([N+](=O)[O-])cc1)C(=O)N[C@H](/C=C/C#N)CCc1ccccc1 | – | – | – | – | – | – | > 50000 | – | > 10000 | – | – | – | – | – | – | – | inactive
COC(=O)/C=C/[C@H](CCc1ccccc1)NC(=O)[C@H](CC(C)C)NC(=O)OCc1ccc([N+](=O)[O-])cc1 | – | – | 17 | 152 | 35 | – | 9630 | 0.0014 | 3970 | – | 0.0023 | – | 41 | – | – | – | –
CC(C)C[C@H](NC(=O)OCc1ccc([N+](=O)[O-])cc1)C(=O)N[C@H](/C=C/S(=O)(=O)c1ccccc1)CCc1ccccc1 | – | – | 14 | 304 | 22 | – | 1320 | 0.005 | 2310 | – | 0.0043 | – | 250 | – | – | – | –
CC(=O)/C=C/[C@H](CCc1ccccc1)NC(=O)[C@H](Cc1ccccc1)NC(=O)OCc1ccc([N+](=O)[O-])cc1 | 6050 | – | 0.074 | 24400 | 737 | 4980 | 780 | 0.0016 | 7180 | – | 0.0017 | – | 2.2 | – | – | – | –
